# ChEMBL document CHEMBL5357069, “Development of a GC-376 Based Peptidomimetic PROTAC as a Degrader of 3-Chymotrypsin-like Protease of SARS-CoV-2” (ACS Med Chem Lett, 2024)
# Calls of active or inactive are those of the source. The calls are words filed in the database; no cut-off is given here.
# Assays:
# [1] = biological target: Replicase polyprotein 1ab (Severe acute respiratory syndrome coronavirus 2, UniProt P0DTD1); assay: Inhibition of N-terminal 6xHis-tagged SARS-CoV-2 3CLPro expressed in Escherichia coli BL21(DE3) using Hi-lyte Fluor-488-ESATLQSGLRKAK-(QXL-520)-NH2 as substrate preincubated for 10 mins followed by substrate addition measured for 30 mins by fluorometric assay
# [2] = biological target: Replicase polyprotein 1ab (Severe acute respiratory syndrome coronavirus 2) (UniProt P0DTD1); assay: Binding affinity to SARS-CoV-2 3CLPro assessed as covalent complex formation by MALDI TOF mass spectrometry
# [3] = biological target: Replicase polyprotein 1ab (Severe acute respiratory syndrome coronavirus 2) (UniProt P0DTD1); assay: Binding affinity to monomeric form of SARS-CoV-2 3CLPro assessed as change in chemical shift by NMR spectroscopy
# [4] = biological target: Replicase polyprotein 1ab (Severe acute respiratory syndrome coronavirus 2) (UniProt P0DTD1); assay: Binding affinity to dimeric form of SARS-CoV-2 3CLPro assessed as change in chemical shift by NMR spectroscopy
# Summary of the method: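 Solution NMR titration of dimeric 3CLPro with the ligand up to a 1:1 protein:ligand molar ratio, following loss of free-protein signals and appearance of adduct signals.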
# [5] = biological target: Replicase polyprotein 1ab (Severe acute respiratory syndrome coronavirus 2) (UniProt P0DTD1); assay: Reversible binding affinity to SARS-CoV-2 3CLPro using fluorogenic substrate assessed as covalent complex formation preincubated for 30 mins followed by substrate addition by MALDI TOF mass spectrometry
# Summary of the method: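 Reversibility by dilution: enzyme incubated 30 min with or without large compound excess, then diluted 100-fold into buffer with fluorogenic substrate; initial velocities from progress curves compared against compound-free enzyme.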
# [6] = biological target: T1, Protein cereblon/Replicase polyprotein 1ab (Severe acute respiratory syndrome coronavirus 2) (UniProt Q96SW2+P0DTD1); assay: PROTAC activity at CRBN/C-terminal HA epitope-tagged SARS-CoV-2 3CLPro transfected in human HeLa cells assessed as degradation of 3CLPro upto 80 uM by immunoblot analysis; format: cell-based
# Summary of the method: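 HeLa cells stably expressing C-terminally HA-tagged 3CLPro (lentiviral, puromycin-selected) treated 24 h at a range of concentrations; lysates immunoblotted, 3CLPro normalized to actin.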
# [7] = biological target: T1, Protein cereblon/Replicase polyprotein 1ab (Severe acute respiratory syndrome coronavirus 2); assay: PROTAC activity at CRBN/C-terminal HA epitope-tagged SARS-CoV-2 3CLPro transfected in human HeLa cells assessed as degradation of 3CLPro at 80 uM incubated upto 48 hrs by immunoblot analysis; format: cell-based
# Summary of the method: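 Time course in HeLa cells stably expressing C-terminally HA-tagged 3CLPro (lentiviral transduction, puromycin selection), treated at 80 μM; whole-cell extracts immunoblotted, 3CLPro band normalized to actin.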
# HeLa = assay: Cytotoxicity against human HeLa cells assessed as cell viability upto 80 uM incubated for 72 hrs by MTT assay; format: toxicity, cell-based
# Summary of the method: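 HeLa cells exposed to compound for 72 h at a series of concentrations; viability read by MTT assay.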
# [8] = biological target: Replicase polyprotein 1ab (Severe acute respiratory syndrome coronavirus 2) (UniProt P0DTD1); assay: Inhibition of N-terminal 6xHis-tagged SARS-CoV-2 3CLPro expressed in Escherichia coli BL21(DE3) using Hi-lyte Fluor-488-ESATLQSGLRKAK-(QXL-520)-NH2 as substrate at 100 uM preincubated for 10 mins followed by substrate addition measured for 30 mins by fluorometric assay relative to control; settings: time 40.0 min
# [9] = biological target: Replicase polyprotein 1ab (Severe acute respiratory syndrome coronavirus 2) (UniProt P0DTD1); assay: Inhibition of N-terminal 6xHis-tagged SARS-CoV-2 3CLPro expressed in Escherichia coli BL21(DE3) using Hi-lyte Fluor-488-ESATLQSGLRKAK-(QXL-520)-NH2 as substrate at 10 uM preincubated for 10 mins followed by substrate addition measured for 30 mins by fluorometric assay relative to control; settings: time 40.0 min
Compound,IC50 [1] [µM],Activity [2],Activity [3],Activity [4],Activity [5],Activity [6],Activity [7],Activity (HeLa),inhibition [8] [%],inhibition [9] [%]
COC(=O)/C=C/[C@H](C[C@@H]1CCNC1=O)NC(=O)[C@H](CC(C)C)NC(=O)OCc1ccccc1,1.35,Active,–,–,–,–,–,–,–,–
CC(C)C[C@H](NC(=O)OCc1ccccc1)C(=O)N[C@H](/C=C/C(=O)N1CCN(CC2CCN(c3cc4c(cc3F)C(=O)N(C3CCC(=O)NC3=O)C4=O)CC2)CC1)C[C@@H]1CCNC1=O (stereo partly drawn),21.2,Active,inactive,Active,Active,Active,Active,Non-Toxic,–,–
COC(=O)/C=C/[C@H](C[C@@H]1CCNC1=O)NC(=O)[C@H](Cc1ccccc1)NC(=O)[C@@H](NC(=O)CCC(=O)N1CCN(C(=O)C2CCN(c3cccc4c3C(=O)N(C3CCC(=O)NC3=O)C4=O)CC2)CC1)C(C)C (stereo partly drawn),> 100,–,–,–,–,–,–,–,64,0
